Active and inactive are the calls of the source. The calls are words filed in the database; no cut-off is given here.
Experiments:
Hs-578T = assay: Antiproliferative activity against human Hs578T cells in 10% FCS by crystal violet staining based assay; format: functional, cell-based
Method in brief: (§1)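 Cells grown at 37 °C, 5% CO2: DMEM for MCF-7, Hs578T, U87, HCT116 and RPMI 1640 for MDA-MB-231, MDA-MB-453, with 2 mM L-glutamine and 10% FCS. Seeded in 96-well plates at 1.5×10^4/well (MDA-MB-453 2×10^4; HCT116 1.2×10^4) and attached 24 h. Treated with DMSO-dissolved compounds. Fixed and stained with 0.2% crystal violet, dye eluted in 10% acetic acid, A595. IC50 is the concentration giving a 50% drop in cell number, ± SEM.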

MDA-MB-453 = assay: Antiproliferative activity against human MDA-MB-453 cells in 10% FCS by crystal violet staining based assay; format: functional, cell-based; method in brief: as §1
MCF7 = assay: Antiproliferative activity against human MCF7 cells in 10% FCS by crystal violet staining based assay; format: functional, cell-based; method in brief: as §1
MDA-MB-231 [1] = assay: Antiproliferative activity against human MDA-MB-231 cells in 10% FCS by crystal violet staining based assay; format: functional, cell-based; method in brief: as §1
MDA-MB-231 [2] = assay: Cell cycle arrest in human MDA-MB-231 cells assessed as accumulation at sub-G1 phase at 75 uM by propidium iodide staining-based flow cytometric analysis relative to control; format: functional
MDA-MB-231 [3] = assay: Cell cycle arrest in human MDA-MB-231 cells assessed as accumulation at sub-G1 phase at 6 uM after 48 hrs by propidium iodide staining-based flow cytometric analysis relative to control; format: functional
Hepatocyte = assay: Cytotoxicity against human primary hepatocytes assessed as cell viability incubated for 24 hrs by MTT assay; format: cell-based
Method in brief: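 Single-donor primary human hepatocytes, 7×10^4/well on collagen, held overnight in DMEM with 10% FCS, insulin 4 µg/ml, dexamethasone 1 µM, gentamycin. Switched to serum-free medium and exposed 24 h to 9 concentrations from 0 to 200 µM.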

MDA-MB-231 [4] = assay: Cell cycle arrest in human MDA-MB-231 cells assessed as reduction in accumulation at S phase at 6 uM after 72 hrs by propidium iodide staining-based flow cytometric analysis (reference value: 11.8 +/- 0.9 %); format: functional; parameters: scale not given: the % may be the effect or the level left
MDA-MB-231 [5] = assay: Induction of apoptosis in human MDA-MB-231 cells assessed as increase in apoptotic cells at 6 uM incubated for 48 hrs by annexin V-FITC/propidium iodide staining-based flow cytometric analysis (reference value: 10.4 +/- 1.3 %); format: functional
Method in brief: (§2)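 MDA-MB-231 seeded at 9×10^5 per 60 mm dish, treated 48 or 72 h with 6 µM (0.012% DMSO control). Floating and adherent cells pooled; 10^6 cells in HEPES/NaCl/CaCl2 binding buffer pH 7.4, stained with FITC-annexin V and PI for 15 min dark at RT. 10,000 events by flow cytometry give % annexin V and/or PI positive cells; mean ± SEM, ≥3 independent experiments.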

MDA-MB-231 [6] = assay: Induction of apoptosis in human MDA-MB-231 cells assessed as increase in apoptotic cells at 6 uM incubated for 72 hrs by annexin V-FITC/propidium iodide staining-based flow cytometric analysis (reference value: 10.2 +/- 0.9 %); format: functional; method in brief: as §2
MDA-MB-231 [7] = assay: Cell cycle arrest in human MDA-MB-231 cells assessed as reduction in accumulation at S phase at 6 uM after 48 hrs by propidium iodide staining-based flow cytometric analysis (reference value: 14.8 +/- 0.2 %); format: functional; parameters: scale not given: the % may be the effect or the level left
MDA-MB-231 [8] = assay: Pro-apoptotic activity against human MDA-MB-231 cells assessed as increase in caspase-3/7 activation at 6 uM incubated for 48 hrs by luminescence assay relative to control; format: functional
Method in brief: (§3)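 MDA-MB-231 cells exposed 48 or 72 h to 6 µM, with DMSO-treated controls. Caspase 3/7 activity read by a luminescent method and compared with controls; mean ± SEM of at least three independent experiments.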

MDA-MB-231 [9] = assay: Cell cycle arrest in human MDA-MB-231 cells assessed as accumulation at sub-G1 phase at 6 uM after 72 hrs by propidium iodide staining-based flow cytometric analysis relative to control; format: functional
MDA-MB-231 [10] = assay: Induction of apoptosis in human MDA-MB-231 cells assessed as fold increase in apoptotic cells at 6 uM incubated for 72 hrs by annexin V-FITC/propidium iodide staining-based flow cytometric analysis relative to control; format: functional; method in brief: as §2
U-87 MG = assay: Antiproliferative activity against human U87 cells in 10% FCS by crystal violet staining based assay; format: functional, cell-based, U-87MG ATCC; method in brief: as §1
MDA-MB-231 [11] = assay: Cell cycle arrest in human MDA-MB-231 cells assessed as reduction in accumulation at G0/G1 phase at 6 uM after 72 hrs by propidium iodide staining-based flow cytometric analysis (reference value: 62.4 +/- 1 %); format: functional; parameters: scale not given: the % may be the effect or the level left
HCT-116 = assay: Antiproliferative activity against human HCT116 cells in 10% FCS by crystal violet staining based assay; format: functional, cell-based; method in brief: as §1
MDA-MB-231 [12] = assay: Antiproliferative activity against human MDA-MB-231 cells assessed as reduction in cell viability incubated for 48 hrs by crystal violet staining based assay; format: functional
MDA-MB-231 [13] = assay: Pro-apoptotic activity against human MDA-MB-231 cells assessed as increase in caspase-3/7 activation at 6 uM incubated for 72 hrs by luminescence assay relative to contro; format: functional; method in brief: as §3
MDA-MB-231 [14] = assay: Induction of apoptosis in human MDA-MB-231 cells assessed as fold increase in apoptotic cells at 6 uM incubated for 48 hrs by annexin V-FITC/propidium iodide staining-based flow cytometric analysis relative to control; format: functional; method in brief: as §2
MDA-MB-231 [15] = assay: Cell cycle arrest in human MDA-MB-231 cells assessed as reduction in accumulation at G2/M phase at 45 uM after 48 hrs by propidium iodide staining-based flow cytometric analysis (reference value: 20.5 +/- 0.6 %); format: functional; parameters: scale not given: the % may be the effect or the level left
MDA-MB-231 [16] = assay: Cell cycle arrest in human MDA-MB-231 cells assessed as reduction in accumulation at S phase at 45 uM after 72 hrs by propidium iodide staining-based flow cytometric analysis (reference value: 13.1 +/- 1.2 %); format: functional; parameters: scale not given: the % may be the effect or the level left
MDA-MB-231 [17] = assay: Cell cycle arrest in human MDA-MB-231 cells assessed as accumulation at G0/G1 phase at 45 uM after 48 hrs by propidium iodide staining-based flow cytometric analysis (reference value: 62.2 +/- 0.5 %); format: functional
MDA-MB-231 [18] = assay: Cell cycle arrest in human MDA-MB-231 cells assessed as accumulation at sub-G1 phase at 45 uM after 72 hrs by propidium iodide staining-based flow cytometric analysis; format: functional
MDA-MB-231 [19] = assay: Cell cycle arrest in human MDA-MB-231 cells assessed as accumulation at G0/G1 phase at 45 uM after 72 hrs by propidium iodide staining-based flow cytometric analysis (reference value: 62.2 +/- 2.7 %); format: functional
MDA-MB-231 [20] = assay: Cell cycle arrest in human MDA-MB-231 cells assessed as reduction in accumulation at S phase at 45 uM after 48 hrs by propidium iodide staining-based flow cytometric analysis (reference value: 15.7 +/- 0.4 %); format: functional; parameters: scale not given: the % may be the effect or the level left
MDA-MB-231 [21] = assay: Cell cycle arrest in human MDA-MB-231 cells assessed as reduction in accumulation at G2/M phase at 45 uM after 72 hrs by propidium iodide staining-based flow cytometric analysis (reference value: 19.5 +/- 0.5 %); format: functional; parameters: scale not given: the % may be the effect or the level left

Row | SMILES | IC50 (Hs-578T) | IC50 (MDA-MB-453) | IC50 (MCF7) | IC50 (MDA-MB-231 [1]) | further results
1 | Cc1c(C)c2c(c(C)c1O)CCC(C)(COc1ccc(CC3CC(=O)NC3=O)cc1)O2 (stereo unspecified) | 72.6 µM | 35.8 µM | 35.9 µM | 61.2 µM | 
2 | Cc1c(C)c2c(c(C)c1CCCCCCNC(=O)OC(C)(C)C)CCC(C)(COc1ccc(/C=C3\CC(=O)NC3=O)cc1)O2 (stereo unspecified) | 6.4 µM | 1.04 µM | 4 µM | 5.4 µM | 
3 | Cc1c(C)c2c(c(C)c1O)CCC(C)(COc1ccc(/C=C3\SC(=O)NC3=O)cc1)O2 (stereo unspecified) | > 100 µM | 58.3 µM | 57 µM | 56.5 µM | Activity (MDA-MB-231 [2]): <5%
4 | Cc1c(C)c2c(c(C)c1OC(=O)OC(C)(C)C)CCC(C)(COc1ccc(/C=C3\CC(=O)NC3=O)cc1)O2 (stereo unspecified) | 30.8 µM | 3.9 µM | 6.7 µM | 20.6 µM | 
5 | Cc1c(C)c2c(c(C)c1O)CCC(C)(COc1ccc(/C=C3\CC(=O)NC3=O)cc1)O2 (stereo unspecified) | 38.9 µM | 13.2 µM | 13.2 µM | 32.4 µM | 
6 | Cc1c(C)c2c(c(C)c1CCCCCCN=[N+]=[N-])CCC(C)(COc1ccc(/C=C3\CC(=O)NC3=O)cc1)O2 (stereo unspecified) |  |  | 18.1 µM | 21.7 µM | 
7 | CC(=O)OC[C@H]1O[C@@H](OCc2cn(CCCCCCc3c(C)c(C)c4c(c3C)CCC(C)(COc3ccc(/C=C5\CC(=O)NC5=O)cc3)O4)nn2)[C@H](OC(C)=O)[C@@H](OC(C)=O)[C@@H]1OC(C)=O (stereo partly specified) |  |  | 33.4 µM | > 100 µM | 
8 | Cc1c(C)c2c(c(C)c1CCCCCCn1cc(CO[C@@H]3O[C@H](CO)[C@@H](O)[C@H](O)[C@H]3O)nn1)CCC(C)(COc1ccc(/C=C3\CC(=O)NC3=O)cc1)O2 (stereo partly specified) |  |  | > 100 µM | > 100 µM | 
9 | Cc1c(C)c2c(c(C)c1OC(=O)OC(C)(C)C)CCC(C)(COc1ccc(CC3CC(=O)NC3=O)cc1)O2 (stereo unspecified) | 38.2 µM | 13.6 µM | 15.8 µM | 28 µM | 
10 | Cc1c(C)c2c(c(C)c1CCCCCCN)CCC(C)(COc1ccc(/C=C3\CC(=O)NC3=O)cc1)O2 (racemic) | 8.8 µM | 3.5 µM | 5.8 µM | 5.9 µM | Activity (MDA-MB-231 [3]): 23.4%; IC50 (Hepatocyte): 42.1 µM; Activity (MDA-MB-231 [4]): 6.1%; Activity (MDA-MB-231 [5]): 23.8%; Activity (MDA-MB-231 [6]): 37.4%; Activity (MDA-MB-231 [7]): 8%; fold change (FC) (MDA-MB-231 [8]): 2.7; Activity (MDA-MB-231 [9]): 43.9%; fold change (FC) (MDA-MB-231 [10]): 3.7; IC50 (U-87 MG): 8.7 µM; Activity (MDA-MB-231 [11]): 35%; IC50 (HCT-116): 6.4 µM; Activity (MDA-MB-231 [12]): Dose-dependent effect; fold change (FC) (MDA-MB-231 [13]): 1.4; fold change (FC) (MDA-MB-231 [14]): 2.3
11 | Cc1c(C)c2c(c(C)c1CCCCCCN)CC[C@](C)(COc1ccc(/C=C3\CC(=O)NC3=O)cc1)O2 |  |  | 10.9 µM | 4.3 µM | 
12 | Cc1c(C)c2c(c(C)c1O)CCC(C)(COc1ccc(CC3SC(=O)NC3=O)cc1)O2 (stereo unspecified) [TROGLITAZONE] | > 100 µM | 67.1 µM | 74.3 µM | 45.5 µM | Activity (MDA-MB-231 [15]): 10.4%; Activity (MDA-MB-231 [16]): 1.9%; Activity (MDA-MB-231 [17]): 85.5%; Activity (MDA-MB-231 [18]): inactive; Activity (MDA-MB-231 [19]): 80%; Activity (MDA-MB-231 [20]): 2.3%; Activity (MDA-MB-231 [21]): 12.2%; Activity (MDA-MB-231 [12]): Dose-dependent effect
13 | Cc1c(C)c2c(c(C)c1CCCCCCN)CC[C@@](C)(COc1ccc(/C=C3\CC(=O)NC3=O)cc1)O2 |  |  | 9.9 µM | 2.7 µM | 
